Measured values as given in ChEMBL document CHEMBL2203101, “Molecular hybridization of bioactives: synthesis and antitubercular evaluation of novel dibenzofuran embodied homoisoflavonoids via Baylis-Hillman reaction” (Bioorg Med Chem Lett, 2012).
Values after ≈ are worked out from the molar mass of the structure shown.

Tests used:
[1] = Lipophilicity, log P of the compound; assay type: physicochemical; conditions: octanol/water
[2] = test system: Mycobacterium tuberculosis; assay: Antimycobacterial activity against Mycobacterium tuberculosis H37Rv ATCC 27294 after 28 days by agar dilution method; assay type: functional; conditions: H37Rv ATCC 27294, 672 h
Procedure, shortened: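 Compounds and reference drugs were tenfold serially diluted into Middlebrook 7H11 agar with OADC supplement. The inoculum came from fresh 7H11/OADC slants, was adjusted to 1 mg/mL (wet weight) in 0.05% Tween 80 saline, and was diluted 10^-2 to give 10^7 cfu/mL. Bacterial suspension was spotted onto the drug-containing agar tubes, incubated at 37 C, and final readings were taken after 28 days.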

## COc1cccc2c1OC/C(=C\c1ccc3oc4ccccc4c3c1)C2=O
[1]
  logP: 3.56
[2]
  MIC: 25 µg/mL (≈ 70.2 µM)

## CC(C)(C)c1ccc2c(c1)C(=O)/C(=C/c1ccc3oc4ccccc4c3c1)CO2
[1]
  logP: 5.39
[2]
  MIC: 25 µg/mL (≈ 65.4 µM)

## O=C1/C(=C/c2ccc3oc4ccccc4c3c2)COc2ccc(F)cc21
[1]
  logP: 3.84
[2]
  MIC: 12.5 µg/mL (≈ 36.3 µM)

## O=C1/C(=C/c2ccc3oc4ccccc4c3c2)COc2ccc(Br)cc21
[1]
  logP: 4.51
[2]
  MIC: 12.5 µg/mL (≈ 30.8 µM)

## O=C1/C(=C/c2ccc3oc4ccccc4c3c2)COc2ccc3ccccc3c21
[1]
  logP: 4.68
[2]
  MIC: 25 µg/mL (≈ 66.4 µM)

## O=C1/C(=C/c2ccc3oc4ccccc4c3c2)COc2c1ccc1ccccc21
[1]
  logP: 4.68
[2]
  MIC: 25 µg/mL (≈ 66.4 µM)

## O=C1/C(=C/c2ccc3oc4ccccc4c3c2)COc2ccc3oc4ccccc4c3c21
[1]
  logP: 4.35
[2]
  MIC: 25 µg/mL (≈ 60 µM)

## O=C1/C(=C/c2ccc3oc4ccccc4c3c2)COc2ccc3[nH]c4ccccc4c3c21
[1]
  logP: 4.38
[2]
  MIC: 25 µg/mL (≈ 60.2 µM)

## O=C1/C(=C/c2ccc3oc4ccccc4c3c2)COc2ccccc21
[1]
  logP: 3.69
[2]
  MIC: 25 µg/mL (≈ 76.6 µM)

## COc1ccc2c(c1)C(=O)/C(=C/c1ccc3oc4ccccc4c3c1)CO2
[1]
  logP: 3.56
[2]
  MIC: 25 µg/mL (≈ 70.2 µM)

## Cc1ccc2c(c1)C(=O)/C(=C/c1ccc3oc4ccccc4c3c1)CO2
[1]
  logP: 4.17
[2]
  MIC: 25 µg/mL (≈ 73.4 µM)

## CC[C@@H](CO)NCCN[C@@H](CC)CO [ETHAMBUTOL]
[2]
  MIC: 3.13 µg/mL (≈ 15.3 µM)

## NNC(=O)c1ccncc1 [ISONIAZID]
[2]
  MIC: 0.1 µg/mL (≈ 0.729 µM)

## NC(=O)c1cnccn1 [PYRAZINAMIDE]
[2]
  MIC: 50 µg/mL (≈ 406 µM)
